# Bioassay records from PubChem BioAssay.
# PolyA inh = inhibitors of polyadenylation in S. cerevisiae; S. cerevisiae SKY197-pL101 polyadenylation reporter, beta-gal luminescence; efflux-impaired pdr1/pdr3 knockout yeast; score 100 = 6 SD above DMSO; activity score, % at 12 µM; hit rate 0.02% among 300,000;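 active = lowest replicate activity score at least 50, where 100 means six control SD above control mean; inconclusive = lowest score under 50 but half or more replicates reach 50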;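 note: yeast exposed to compound for 9 h at 30 °C; higher score means more reporter readthrough which indicates perturbed polyadenylation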
# NALP1 inh = inhibitors of NALP1 inflammasome in yeast; S. cerevisiae NALP1/ASC/caspase-1 growth, X-gal OD620, 72 h; inhibition, % at 10 µM; hit rate 0.61% among 280,000; in the data active = inhibition mostly above about 24%, no sharp cut-off; inactive = mostly below about 32%
# NLRP3 yeast inh = blocks the NALP3 inflammasome reconstituted in yeast; Yeast reconstituted NLRP3/ASC/caspase-1, beta-gal luminescence, 24 h; inhibition, % at 10 µM; AID 2825; hit rate 0.39% among 330,000;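 active = inhibition of 50% or more; inactive = inhibition below 50%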;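 note: plate controls were induced DMSO wells for no effect and uninduced yeast grown without galactose for full effect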
# T cruzi repl = blocks replication of Trypanosoma cruzi; AID 1885; T. cruzi beta-gal in NIH3T3, luminescence, 90 h; hit rate 1.4% among 300,000; inhibition, % (test concentration not listed);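 active = mean inhibition across valid replicates above about 55%, limit read from the data; inconclusive = mean below that limit but half or more replicates reach it; inactive = mean below it, under half of replicates reach it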;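 note: signal also drops with host cell toxicity which is not excluded here; 0% = plate median of DMSO wells and 100% = zero luminescence signal; higher percent means less beta-gal luminescence so fewer parasites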
#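 Assay system: NIH/3T3 fibroblasts plus reporter T. cruzi. Amount: NIH/3T3 cells, 5,000 per well. Buffer or medium: DMEM, 2% fetal bovine serum. Doses: compound pinned at 50 nL/well, DMSO. Schedule: ≥90 h infection period, 3 h prior cell attachment. Signal: luminescent β-galactosidase signal after 60 min lysis. Read-out: parasite load inhibition, %.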
# Lmaj promast = inhibitors of Leishmania major promastigote growth | Leishmania major promastigotes, resazurin fluorescence viability | inhibition, % at 10 µM | hit rate 9% among 200,000; in the data active = inhibition above about 50%;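 note: promastigotes grown with compound for 44 hours at 28 °C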
# Calb FLC = C. albicans growth modulation with fluconazole; C. albicans CaCi-2 (fluconazole-resistant clinical isolate) + fluconazole, Alamar Blue growth, 48 h; growth inhibition, % (test concentration not listed); hit rate 0.57% among 300,000; AID 1979;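 active = growth inhibition above about 58% in most replicates, limit read from the data, passing the limit was not always enough; inconclusive = exactly half the replicates above a set limit; inactive = most replicates below a set limit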;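 note: all wells also contain fluconazole at 8 µg/ml as a sub-toxic cotreatment; 0% = median of DMSO wells and 100% = median of geldanamycin control wells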
# * hit, by the source's call; u = inconclusive; x = no result shown. The entries come from a sample that favours hits as a whole.
SMILES,PolyA inh,NALP1 inh,NLRP3 yeast inh,T cruzi repl,Lmaj promast,Calb FLC
COc1ccc(CNC(=O)CSc2cccc3cccnc23)cc1,-10,x,-5,3,x,2
COc1ccc(CCN2C(=O)CC(NNC(=O)c3ccccc3Br)C2=O)cc1OC (configuration not stated),12,12,-7,2,56*,25
CN1CCN(CC(=O)Nc2c(C(=O)c3ccccc3)oc3ccccc23)CC1,5,0,22,18,x,-7
COc1cccc(NC(=O)C2CCC(CNC(=O)[C@@H]3Cc4ccccc4CN3)CC2)c1 (some centres not stated),-4,27,0,-8,x,-5
CC(C)OC(=O)CSc1nnc(-c2cnccn2)n1Cc1ccco1,3,20,6,-3,-1,6
O=C1C(Cl)=C(NC(=O)c2ccccc2)C(=O)C(Cl)=C1NC(=O)c1ccccc1,-16,1,20,68*,x,15
O=C(Nc1nc(-c2ccccc2)cs1)C1CCCN(S(=O)(=O)c2ccccc2)C1 (configuration not stated),0,-11,-4,61*,45,-2
O=C(CCc1nnc(CCC2CCCCC2)o1)NCCc1cccnc1,0,-12,27,-11,-5,4
Cc1ccc(C2(CCNCc3ccc(N(C)C)cc3)CCOC(C(C)C)C2)cc1 (configuration not stated),-4,-7,11,48,100*,10
CCOc1ncccc1C(=O)Nc1cccc(S(=O)(=O)N2CCOCC2)c1,x,x,9,x,x,x
COc1cc(CNCCc2ccccc2)ccc1OCC(=O)NC(C)(C)C,12,16,3,50,99*,-8
O=C1CC(c2cccc(Cl)c2)c2cc3c(cc2N1)CCC3 (configuration not stated),-16,18,7,-8,7,10
O=C(c1ccc(S(=O)(=O)N2CCCCC2)cc1)N1CCN(Cc2ccc3c(c2)OCO3)CC1,8,-3,x,8,98*,2
Cc1ccc(C)c(NC(=S)NNC(=O)c2csc(C)c2C)c1,6,-3,1,6,-1,-5
COCCNCCCOc1ccc(C(C)(C)c2ccccc2)cc1,5,-7,27,5,99*,0
CCOC(=O)c1sc2nccc(N(C)C)c2c1N=CNOCc1c(F)cccc1Cl,-12,9,11,70*,9,-1
CCCc1cc(-c2nc(N)ncc2-c2ccc3c(c2)OCCCO3)c(O)cc1OC,7,x,8,58*,31,-3
O=C(NCCN1CCOCC1)c1cc(-c2cccc(Cl)c2)on1,0,38,-1,-3,x,6
CCOC(=O)C1CCN(CCC(=O)Nc2cccc(Cl)c2C)CC1,-23,5,17,-5,94*,8
O=C(Oc1c(CN2CCOCC2)cc(Cl)c2cccnc12)c1ccccc1Br,-3,-4,16,45,x,87*
Cc1[nH]c2ccc(-c3nnc(SCC(=O)N4CCCc5ccccc54)o3)cc2c1C,-7,-2,1,79*,4,5
O=C(Nc1nnc(Cc2ccc(Cl)cc2)s1)c1ccco1,-16,11,31,-15,-3,5
COc1ccc2cc(/C=N/NC(=O)c3ccc(CN(c4cccc(Cl)c4Cl)S(C)(=O)=O)cc3)c(Cl)nc2c1,7,30,8,48,80*,-1
COc1ccc(CCNC(=O)CSc2ccc(-c3ccccc3)nn2)cc1,-8,16,15,-12,-1,-19
Cc1nn(-c2ccc([N+](=O)[O-])cc2)c2c1C(c1ccc(OC(F)F)cc1)N1C(=N2)C(=O)Nc2ccccc21 (configuration not stated),-13,-13,12,91*,68*,87*
SMILES,PolyA inh,NALP1 inh,NLRP3 yeast inh,T cruzi repl,Lmaj promast,Calb FLC
Cc1cc(Br)ccc1NC(=O)CN1C(=S)NC(C)(C)CC1C (configuration not stated),-3,29*,-4,-8,-3,2
CN(C)c1nc(C=C(C#N)C#N)c(Cl)n1-c1ccc(F)cc1,-22,10,x,16,24,-8
Cc1ccc(-n2c(=O)c3c4c(sc3n(Cc3cc(=O)n5ccccc5n3)c2=O)CCC4)cc1C,25,24,-13,13,74*,6
CC(C)c1ccc(S(=O)(=O)/N=C2/C=C(Sc3ncn[nH]3)C(=O)c3ccccc32)cc1,x,25,x,x,99*,x
COc1ccc(-c2cc(-c3nnc(COC(=O)c4ccc(O)cc4)o3)c3ccccc3n2)cc1OC,-2,13,10,31,59*,8
CC(C)(C)n1nnnc1C(c1cccs1)N(Cc1ccccc1)Cc1cccnc1 (configuration not stated),10,8,-28,36,99*,-9
O=C(NCCCN1CCOCC1)c1ccc(Cl)c([N+](=O)[O-])c1,-3,x,19,0,x,3
Cc1[nH]n2c(=O)cc(C(C)(C)C)nc2c1-c1ccccc1,-2,-4,-3,59*,99*,-2
Cc1ccc(C(=O)c2c(NC(=O)c3cccnc3)sc3c2CCCC3)cc1,4,8,8,18,9,22
COc1cc2c(C#N)c(N3CCc4ccccc4C3)nc(N)c2c(N)n1,-66,4,-11,30,54*,27
CCn1c(-c2cccnc2Cl)nc2ccccc21,17,38,-3,-14,0,-13
COc1ccc(N(C)S(=O)(=O)c2cccc(C(=O)NCC3CCCCC3)c2)cc1,-3,13,x,69*,28,4
CC(=O)Oc1cc2c(C(=O)NCCCN3CCOCC3)c(C)oc2c2ccccc12,-3,2,14,-4,52*,-2
O=C(COc1ccccc1Cl)N1CCN(c2ccccn2)CC1,-7,x,8,-6,x,1
COCCCN(C(=S)Nc1c(C)cc(C)cc1C)C(C)c1ccccn1 (configuration not stated),u,-3,-6,20,52*,2
Cc1ccc2[nH]c3c(c2c1)CN(C(=O)CN1CCSCC1)CC3,3,11,x,2,-3,7
CCOc1ncccc1C(=O)OCC(=O)c1cccs1,-1,6,2,-10,-5,9
COc1ccccc1N1CCN(S(=O)(=O)CCNC(=O)c2cccc(F)c2)CC1,9,x,12,6,x,7
CCN(CC)S(=O)(=O)c1ccc(C(=O)NCCc2cc3c(OC)ccc(OC)c3[nH]c2=O)cc1,20,-7,5,26,2,-7
CC(C)N(CCc1ccncc1)C(=O)Nc1ccc(Cl)c(Cl)c1,-13,-2,-13,26,92*,9
Cc1ccnc(NC(=O)c2cc([N+](=O)[O-])cc([N+](=O)[O-])c2)c1,-19,-5,14,60*,67*,38
